The results in this text go back to ChEMBL document CHEMBL1649400, “Synthesis and antitumor activity of ureas containing pyrimidinyl group” (Eur J Med Chem, 2011).

Holding throughout (type): functional, cell-based
One experiment concerns KB. Briefly: Cytotoxicity against human KB cells after 3 days by MTT assay. Conditions: 72 h. Summed up:
(§1)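 Cells grown in RPMI 1640 with 10% fetal calf serum were plated from suspension and held 12 h at 37 °C, 5% CO2. Test sample was then added and cells were cultured 3 days at 37 °C. MTT was added for 4 h at 37 °C, supernatant removed, formazan dissolved in DMSO, absorbance read at 570 nm. IC50 = concentration giving 50% growth inhibition versus untreated control.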

Experiment [1] can be described thus: Cytotoxicity against human CNE2 cells after 3 days by MTT assay. To be noted: CNE-2, 72 h. Put shortly:
as §1
Background: Formazan colour is commonly taken as a measure of viable cells.

The test system of a further experiment is MCF7. Briefly: Cytotoxicity against human MCF7 cells after 3 days by MTT assay. Conditions: MCF7, 72 h. Summed up:
as §1

Another experiment has as its system MGC-803. Briefly: Cytotoxicity against human MGC803 cells after 3 days by MTT assay. To be noted: MGC-803, 72 h. Summed up: as §1

As usually defined, the IC50 is the concentration at which inhibition is half-maximal. Low values mean greater potency in that assay, high ones weaker potency in that assay. Turning to `COc1ccc(NC(=O)Nc2ccc(Cl)cc2)cc1`, the half-inhibitory concentration (IC50) (in the experiment on KB; in experiment [1]; with MCF7) was > 50 µM each time.
Turning to `Cc1cc(C)nc(Oc2ccc(NC(=O)Nc3ccc(Cl)cc3Cl)cc2)n1`, the concentration for half-maximal inhibition (IC50) stood at 31.8 µM in the experiment on KB, 38.9 µM in experiment [1], 35.4 µM in the experiment on MGC-803 and 47.8 µM in the experiment on MCF7.
Consider `Cc1cccc(NC(=O)Nc2ccc(Sc3nc(C)cc(C)n3)cc2)c1`, for which the IC50 was 47.8 µM with KB, > 50 µM in experiment [1], 25.3 µM in the experiment on MGC-803 and 37 µM in the experiment on MCF7.
On the same counts, the results for `Cc1cc(C)nc(Sc2ccc(NC(=O)Nc3ccc(OC(F)(F)F)cc3)cc2)n1` are 20 µM, 22.8 µM, 13.8 µM and 41.7 µM.
For `O=c1[nH]cc(F)c(=O)[nH]1` [FLUOROURACIL] the same measures were 11.9 µM, 13.1 µM, 12.6 µM and 15.2 µM.
Regarding `Cc1cc(C)nc(Sc2ccc(NC(=O)Nc3ccc(F)cc3)cc2)n1`, the IC50 in the experiment with KB is 32.1 µM; in experiment [1], 34.1 µM; in the experiment with MGC-803 it was > 50 µM; in the experiment on MCF7 it was > 50 µM.
Take `Cc1cc(C)nc(Oc2ccc(NC(=O)Nc3ccccc3)cc2)n1`: the IC50 in the experiment with KB is > 50 µM.
With `Cc1cc(C)nc(Oc2ccc(NC(=O)Nc3ccc(OC(F)(F)F)cc3)cc2)n1`, the IC50 in the experiment on KB is 28.9 µM; in experiment [1], 30.8 µM; with MGC-803 it was > 50 µM; in the experiment on MCF7 it was > 50 µM.
Turning to `Cc1cc(C)nc(Sc2ccc(NC(=O)Nc3ccccc3)cc2)n1`, the 50% inhibitory concentration (IC50) was 25.7 µM with KB, 22 µM in experiment [1], 40.1 µM with MGC-803 and > 50 µM in the experiment with MCF7.
Regarding `COc1ccc(NC(=O)Nc2ccc(Cl)cc2Cl)cc1`, the IC50 (in the experiment with KB; in experiment [1]; with MGC-803; in the experiment on MCF7) was > 50 µM each time.
`Cc1cc(C)nc(Sc2ccc(NC(=O)Nc3ccc(Cl)cc3Cl)cc2)n1`: the concentration for half-maximal inhibition (IC50) with KB was 15.5 µM; in experiment [1], 23.2 µM; in the experiment on MGC-803, > 50 µM; in the experiment on MCF7 it was > 50 µM.
On to `Cc1cccc(NC(=O)Nc2ccc(Oc3nc(C)cc(C)n3)cc2)c1`, for which the IC50 with KB is > 50 µM.
Regarding `Cc1cc(C)nc(Oc2ccc(NC(=O)Nc3ccc(Cl)cc3)cc2)n1`, the 50% inhibitory concentration (IC50) in the experiment on KB was 25.4 µM; in experiment [1], 20.4 µM; in the experiment with MGC-803, > 50 µM; with MCF7, > 50 µM.
Turning to `Cc1cc(C)nc(Sc2ccc(NC(=O)Nc3ccc(Cl)cc3)cc2)n1`, the half-maximal inhibitory concentration (IC50) in the experiment with KB worked out at 10.2 µM; in experiment [1], 13.5 µM; in the experiment with MGC-803, 26.1 µM; in the experiment with MCF7 it was 35.3 µM.
On to `Cc1cc(C)nc(Oc2ccc(NC(=O)Nc3ccc(F)cc3)cc2)n1`, for which the half-maximal inhibitory concentration (IC50) in the experiment on KB is 48.4 µM; in experiment [1] it was 46.9 µM; in the experiment with MGC-803, > 50 µM; in the experiment on MCF7 it was > 50 µM.
